Experimental data as given in paper PMC5892780 (RMD Open, 2018).

How the values were obtained:
[1] = test system: humans; conditions: doses as low as 2.5 mg; cited from earlier work
[2] = Plasma and urine PK of verinurad in the presence of febuxostat; assay type: in vivo, human; conditions: for Tmax: human, plasma, oral; for fe0-24: urine, geometric mean (95% CI)
[3] = test system: patients with gout; conditions: lesinurad 400 mg vs lesinurad 200 mg plus febuxostat or febuxostat alone; cited from earlier work
[4] = test system: adults with gout; assay: Urinary xanthine and hypoxanthine excretion; assay type: in vivo, human; conditions: febuxostat 40 mg alone; urine
How it was run: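 Urine from gout patients on once-daily oral treatment (total catch, day –1 and weekly for 4 weeks, with a fixed water-loading schedule) was assayed for xanthine and hypoxanthine by LC/MS/MS. Assay performance was monitored with quality control samples prepared in blank matrix. These analytes served as a marker of the functional activity of the 40 mg partner-drug dose.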

[5] = Plasma PK of febuxostat alone or in the presence of verinurad; assay type: in vivo, human; conditions: for GMR AUC0-24 / GMR Cmax: GMR (90% CI)
How it was run: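 Adults with gout took the test compounds orally once daily, about 30 min after a standardised breakfast (approximately 650 kcal, 35% fat), in 7-day treatment periods. Blood was drawn weekly for 4 weeks, within 30 min predose and at intervals up to 24 h postdose. Plasma was separated by centrifugation, extracted by protein precipitation and analysed by LC/MS/MS. Cmax and AUC0-24 were compared by mixed-effects model (treatment fixed, subject random).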

[6] = test system: adults with gout; assay: Serum urate; assay type: in vivo, human
How it was run: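 Gout patients were dosed orally once daily after a standardised breakfast, 7 days per treatment period. Serum was sampled at screening, baseline (day –1) and weekly for 4 weeks, within 30 min predose and at preset intervals up to 24 h postdose. Emax is the maximum percent change from baseline. A mixed-effects model used treatment and period as fixed effects, subject as random effect and baseline as covariate; data were pooled across cohorts.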

[7] = test system: adults with gout; assay: Safety assessment; assay type: in vivo, human; conditions: febuxostat 80 mg-alone group
How it was run: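 Subjects (sUA ≥8 mg/dL, creatinine clearance ≥60 mL/min) received colchicine 0.6 mg flare prophylaxis. Once-daily oral dosing with the test compounds was given after a standardised breakfast. Safety was monitored throughout and at day 42 (±2) follow-up: AEs coded by MedDRA V.17.0, clinical laboratory tests, vital signs, ECGs and physical examinations.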

[8] = test system: adults with gout; assay: Urinary uric acid pharmacodynamics; assay type: in vivo, human
How it was run: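 Total-catch urine was collected on day –1, then weekly for 4 weeks, in 1 h up to 2 or 10 h intervals. On collection days subjects drank 240 mL water on waking, 240 mL with the dose, ~160 mL/h for 12 h and 240 mL at 22 h. ReUR, AeUR, CLUR and FEUA were derived per time point per 24-h collection. Analysis used a mixed-effects model with baseline covariate.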

[9] = febuxostat 40 mg + verinurad 2.5 mg vs febuxostat alone
[10] = febuxostat 40 mg + verinurad 5 mg vs febuxostat alone
[11] = febuxostat 40 mg + verinurad 20 mg vs febuxostat alone
[12] = febuxostat 80 mg + verinurad 2.5 mg vs febuxostat alone
[13] = febuxostat 80 mg + verinurad 5 mg vs febuxostat alone
[14] = febuxostat 80 mg + verinurad 10 mg vs febuxostat alone
[15] = febuxostat 80 mg + verinurad 15 mg vs febuxostat alone

CC(C)(Sc1ccncc1-c1ccc(C#N)c2ccccc12)C(=O)O [verinurad]
sUA lowering in humans [1]: significant sUA lowering | Tmax ([2]; Median Tmax of verinurad, range over verinurad 2.5-20 mg with febuxostat 40 or 80 mg): 2.5 to 4 h | Tmax ([2]; Tmax, verinurad 2.5 mg + febuxostat 40 mg, median (range)): 3.5 h | Tmax ([2]; Tmax, verinurad 2.5 mg + febuxostat 80 mg, median (range)): 2.5 h | Tmax ([2]; Tmax, verinurad 5 mg + febuxostat 40 mg, median (range)): 3.5 h | Tmax ([2]; Tmax, verinurad 5 mg + febuxostat 80 mg, median (range)): 4 h | Tmax ([2]; Tmax, verinurad 10 mg + febuxostat 40 mg, median (range)): 3 h | Tmax ([2]; Tmax, verinurad 10 mg + febuxostat 80 mg, median (range)): 3 h | Tmax ([2]; Tmax, verinurad 15 mg + febuxostat 40 mg, median (range)): 3 h | Tmax ([2]; Tmax, verinurad 20 mg + febuxostat 40 mg, median (range)): 3 h | fe0-24 ([2]; verinurad 2.5 mg + febuxostat 40 mg): 0.661 (0.437 to 1.00) % | fe0-24 ([2]; verinurad 2.5 mg + febuxostat 80 mg): 0.622 (0.347 to 1.11) % | Verinurad Ae0-24 (amount excreted unchanged in urine) ([2]; verinurad 2.5 mg with febuxostat 80 mg): 15.5 µg | fe0-24 ([2]; verinurad 5 mg + febuxostat 40 mg): 0.657 (0.444 to 0.970) % | fe0-24 ([2]; verinurad 5 mg + febuxostat 80 mg): 0.640 (0.392 to 1.05) % | fe0-24 ([2]; verinurad 10 mg + febuxostat 40 mg): 0.810 (0.622 to 1.05) % | fe0-24 ([2]; verinurad 10 mg + febuxostat 80 mg): 1.03 (0.710 to 1.49) % | fe0-24 ([2]; verinurad 15 mg + febuxostat 40 mg): 0.692 (0.561 to 0.853) % | fe0-24 ([2]; verinurad 15 mg + febuxostat 80 mg): 0.816 (0.493 to 1.35) % | fe0-24 ([2]; verinurad 20 mg + febuxostat 40 mg): 0.717 (0.542 to 0.949) % | Verinurad Ae0-24 (amount excreted unchanged in urine) ([2]; verinurad 20 mg with febuxostat 40 mg): 143 µg

O=C(O)CSc1nnc(Br)n1-c1ccc(C2CC2)c2ccccc12 [lesinurad]
Rates of renal adverse effects [3]: increased rates of renal adverse effects

Cc1nc(-c2ccc(OCC(C)C)c(C#N)c2)sc1C(=O)O [febuxostat]
Increase in mean excretion of hypoxanthine [4]: 527% | Increase in mean excretion of xanthine [4]: 1965% | GMR AUC0-24 [5, 9]: 94.2 (88.1 to 101) % | GMR Cmax [5, 9]: 91.2 (69.3 to 120) % | GMR AUC0-24 [5, 10]: 92.4 (89.0 to 95.8) % | GMR Cmax [5, 10]: 85.6 (75.7 to 96.7) % | GMR AUC0-24 [5, 11]: 94.1 (89.4 to 99.0) % | GMR Cmax [5, 11]: 114 (92.0 to 141) % | GMR AUC0-24 [5, 12]: 98.6 (94.5 to 103) % | GMR Cmax [5, 12]: 146 (130 to 165) % | GMR AUC0-24 [5, 13]: 89.3 (82.8 to 96.3) % | GMR Cmax [5, 13]: 89.9 (68.8 to 117) % | GMR AUC0-24 [5, 14]: 94.2 (90.7 to 97.9) % | GMR Cmax [5, 14]: 101 (87.9 to 116) % | GMR AUC0-24 [5, 15]: 92.9 (84.1 to 103) % | GMR Cmax [5, 15]: 123 (88.3 to 173) % | Febuxostat exposures alone vs in combination with verinurad ([5]; febuxostat 40 or 80 mg): equivalence | Emax, maximum percent decrease in sUA from baseline ([6]; febuxostat 40 mg alone): 42% | Emax, maximum percent decrease in sUA from baseline ([6]; febuxostat 80 mg alone): 55% | TEAE of severe intensity [7]: a severe case of hypertriglyceridaemia | Mean maximum urinary uric acid excretion rate (ReUR) compared with baseline ([8]; febuxostat 40 and 80 mg alone): reduced below baseline | Influence on FEUA ([8]; febuxostat 40 or 80 mg administered alone): did not influence | Influence on CLUR ([8]; febuxostat 40 or 80 mg administered alone, data not shown): did not influence
